In ChEMBL document CHEMBL1926653, “Synthesis and binding assays of novel 3,3-dimethylpiperidine derivatives with various lipophilicities as σ₁ receptor ligands” (Bioorg Med Chem, 2011):
pKi: −log10 of the molar value.

Assays:
[1] = Displacement of [3H]DTG from sigma 2 receptor in rat liver membranes; type: cell membranes, Membrane; conditions: read-out: Ki(app)
Summary of the method: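 Sigma-2 site labelled with [3H]-DTG at 30 Ci/mmol, following Matsumoto et al. Curves used 6–9 concentrations of test drug, repeated in two or three experiments with duplicate samples. IC50 (50% inhibition of specific binding) and apparent Ki were obtained by nonlinear curve fitting.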

[2] = biological target: Sigma non-opioid intracellular receptor 1 (Cavia porcellus, UniProt Q60492); assay: Displacement of [3H]-(+)-pentazocine from sigma1 receptor in guinea pig brain membranes without cerebellum; type: cell membranes, Membrane; conditions: read-out: Ki(app)
Sequence of Sigma non-opioid intracellular receptor 1 (Cavia porcellus, UniProt Q60492) (Q60492 whole entry): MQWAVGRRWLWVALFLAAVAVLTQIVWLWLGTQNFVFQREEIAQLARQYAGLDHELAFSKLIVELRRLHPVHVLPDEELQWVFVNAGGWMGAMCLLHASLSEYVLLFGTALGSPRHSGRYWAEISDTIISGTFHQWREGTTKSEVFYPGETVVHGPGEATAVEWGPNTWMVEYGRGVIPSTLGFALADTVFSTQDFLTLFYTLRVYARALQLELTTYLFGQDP

[3] = Selectivity ratio of Ki for sigma 2 receptor in rat liver membranes to Ki for sigma 1 receptor in guinea pig brain membranes; type: cell membranes; conditions: Membrane
[4] = biological target: T1, 3-beta-hydroxysteroid-Delta(8),Delta(7)-isomerase (Cavia porcellus, UniProt Q60490); assay: Displacement of [3H]-emopamil from delta(8)-delta(7) sterol isomerase in guinea pig liver membranes; type: cell membranes, Membrane; conditions: read-out: Ki(app)
T1 sequence (Q60490 whole entry): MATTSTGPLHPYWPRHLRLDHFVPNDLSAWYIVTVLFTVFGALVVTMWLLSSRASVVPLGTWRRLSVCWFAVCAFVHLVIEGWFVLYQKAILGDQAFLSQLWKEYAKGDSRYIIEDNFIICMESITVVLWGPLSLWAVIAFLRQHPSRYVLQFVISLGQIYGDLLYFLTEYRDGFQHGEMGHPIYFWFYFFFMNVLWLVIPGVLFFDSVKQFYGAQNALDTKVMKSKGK
Summary of the method: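 Assay followed Moebius et al. Inhibition curves used 6–9 drug concentrations over two or three experiments run in duplicate. IC50 is the concentration giving 50% loss of specific radioligand binding. Apparent Ki came from nonlinear curve fitting.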

[5] = biological target: Sigma non-opioid intracellular receptor 1 (Rattus norvegicus, UniProt Q9R0C9); assay: Binding affinity to sigma1 receptor in rat brain membranes; type: cell membranes
Sequence of Sigma non-opioid intracellular receptor 1 (Rattus norvegicus, UniProt Q9R0C9) (Q9R0C9 whole entry): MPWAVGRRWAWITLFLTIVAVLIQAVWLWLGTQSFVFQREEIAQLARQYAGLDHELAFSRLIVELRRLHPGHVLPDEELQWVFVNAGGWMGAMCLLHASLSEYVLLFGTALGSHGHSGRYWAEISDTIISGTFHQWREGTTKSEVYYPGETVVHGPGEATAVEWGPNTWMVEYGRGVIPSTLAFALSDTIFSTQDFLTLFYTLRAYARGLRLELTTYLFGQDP
Summary of the method: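 Radioligand displacement binding. IC50 is the concentration inhibiting 50% of specific radioligand binding, from 6–9 concentrations of the test drug, run in two or three experiments with duplicate samples. Apparent Ki came from nonlinear curve fitting. Compounds were tested as hydrochloride salts, or as free bases in some cases.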

[6] = biological target: Sigma non-opioid intracellular receptor 1 (Cavia porcellus) (UniProt Q60492); assay: Displacement of [3H]-(+)-pentazocine from sigma 1 receptor in guinea pig brain membranes at 10^-10 M; type: cell membranes; conditions: Membrane
Sequence of Sigma non-opioid intracellular receptor 1 (Cavia porcellus) (Q60492 whole entry): as the sequence (Q60492 whole entry) above

| SMILES | pKi [1] | pKi [2] | Ratio Ki [3] | pKi [4] | pKi [5] | inhibition [6] [%] |
| --- | --- | --- | --- | --- | --- | --- |
| CC1(C)CCCN(CCCn2ccc3ccccc32)C1 | 6.71 | 7.29 | 3.8 | – | – | – |
| CC1(C)CCCN(CCCn2nnc3ccccc32)C1 | 5.70 | 6.47 | 5.6 | – | – | – |
| CC1(C)CCCN(CCCCN2CCCC(C)(C)C2)C1 | 6.38 | 7.85 | 29 | 6.67 | – | – |
| CC1(C)CCCN(CCCCC2CCc3ccccc32)C1 (stereo unspecified) | 6.62 | 8.76 | 138 | 8.81 | – | – |
| CC1(C)CCCN(CCNc2nc3ccccc3s2)C1 | 6.13 | 6.25 | 1.3 | 6.94 | – | – |
| CC1(C)CCCN(CCNc2nccs2)C1 | 5.48 | 6.34 | 7.2 | 5.85 | – | – |
| CC1(C)CCCN(CCNc2nc3c(s2)C(=O)CCC3)C1 | < 5.00 | < 5.00 | – | < 5.00 | – | – |
| CC1(C)CCCN(CC(=O)Nc2nc3c(s2)C(=O)CCC3)C1 | < 5.00 | < 5.00 | – | < 5.00 | – | – |
| CC1(C)CCCN(CCCC2CCCc3sccc32)C1 (racemic) [listing 1 of 3 here] | 7.42 | 9.68 | – | 8.51 | – | – |
| CC1(C)CCCN(CCCc2cccc3sccc23)C1 | 7.20 | 7.28 | 1.2 | 9.05 | – | – |
| CC1(C)CCCN(CCCc2c[nH]c3ccccc23)C1 | 6.96 | 7.38 | 2.6 | – | – | – |
| CC1(C)CCCN(CCCc2cccc3occc23)C1 | 7.37 | 7.20 | 0.7 | 8.96 | – | – |
| COc1cccc2c1CCCC2CCCCN1CCCC(C)(C)C1 (stereo unspecified) | 6.61 | 8.67 | 117 | 9.17 | – | – |
| CC1(C)CCCN(Cc2cc3ccccc3o2)C1 | 5.74 | 5.43 | 0.4 | – | – | – |
| CC1(C)CCCN(CCCC2CCCCc3ccccc32)C1 (racemic) | 7.43 | 9.42 | 101 | 9.70 | – | – |
| CC1(C)CCCN(CCCC2CCCc3sccc32)C1 (racemic) [listing 2 of 3 here] | – | – | – | – | < 5.40 | – |
| CC1(C)CCCN(CCCC2CCCc3sccc32)C1 (racemic) [listing 3 of 3 here] | – | – | 180 | – | – | – |
| CC1(C)CCCN(CCCCC2CCCCC2)C1 | 7.71 | 8.99 | 19 | 8.42 | – | – |
| CC1(C)CCCN(CCCC2CCCc3[nH]ccc32)C1 (racemic) | 6.92 | 7.57 | 4.4 | – | – | – |
| CC(C(O)c1ccc(O)cc1)N1CCC(Cc2ccccc2)CC1 (racemic) [IFENPRODIL] | – | – | – | 7.82 | – | – |
| CC1(C)CCCN(CCCCCC2CCCc3sccc32)C1 (racemic) | 7.55 | – | – | 8.68 | – | 78 |
| Cc1ccccc1NC(=N)Nc1ccccc1C [DITOLYLGUANIDINE] | 7.46 | – | – | – | – | – |
| CC1(C)CCCN(CCCCC2CCCCc3ccccc32)C1 (racemic) | 7.18 | 9.85 | 471 | 8.14 | – | – |
